Test results from ChEMBL document CHEMBL1135421, “2-(Anilinomethyl)imidazolines as alpha1 adrenergic receptor agonists: the discovery of alpha1a subtype selective 2'-alkylsulfonyl-substituted analogues” (J Med Chem, 2002).

Assays:
[1] = target: T1, Alpha-1D adrenergic receptor (Homo sapiens, UniProt P25100); experiment: Affinity to human Alpha-1D adrenergic receptor determined by radioligand binding techniques from rat-1 fibroblasts membranes
T1 sequence (P25100 whole entry): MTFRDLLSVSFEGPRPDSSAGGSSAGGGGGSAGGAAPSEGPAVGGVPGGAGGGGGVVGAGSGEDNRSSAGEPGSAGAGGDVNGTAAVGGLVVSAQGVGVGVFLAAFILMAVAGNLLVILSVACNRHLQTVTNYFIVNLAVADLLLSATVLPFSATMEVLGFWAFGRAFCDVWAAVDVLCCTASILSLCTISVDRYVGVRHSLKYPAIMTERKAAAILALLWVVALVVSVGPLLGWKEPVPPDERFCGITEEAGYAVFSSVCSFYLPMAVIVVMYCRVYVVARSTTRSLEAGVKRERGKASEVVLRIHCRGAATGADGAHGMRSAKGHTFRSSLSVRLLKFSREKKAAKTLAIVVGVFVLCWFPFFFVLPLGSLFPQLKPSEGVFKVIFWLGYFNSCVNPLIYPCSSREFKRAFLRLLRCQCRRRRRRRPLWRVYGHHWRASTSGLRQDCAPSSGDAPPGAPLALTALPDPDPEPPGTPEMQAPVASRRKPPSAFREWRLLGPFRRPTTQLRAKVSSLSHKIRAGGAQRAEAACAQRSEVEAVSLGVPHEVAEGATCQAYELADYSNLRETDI

[2] = target: T1, Alpha-1D adrenergic receptor; experiment: Agonist potency at Alpha-1D adrenergic receptor assayed in rat-1 fibroblasts expressing human Alpha-1D adrenergic receptor; format: functional
Summary of the method: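 Rat-1 fibroblasts expressing human α1a/α1b/α1d, grown in DMEM with 10% heat-inactivated FBS and 0.6 mg/mL G418, plated 6000 cells/well and cultured 48 h at 37 °C. Loaded 2 h at 37 °C with Calcium Green (4 μM), 0.2% pluronic acid and 2.5 mM probenecid in HEPES buffer pH 7.4. FLIPR read at room temperature: 10 s baseline, then 50 s after compound. 11-point curves as % of 40 μM phenylephrine response, top concentration typically 5 μM.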

[3] = target: T2, Alpha-1A adrenergic receptor (Homo sapiens, UniProt P35348); experiment: Affinity to Alpha-1 adrenergic receptor determined by radioligand binding techniques from rat-1 fibroblasts membranes
T2 sequence (P35348 whole entry): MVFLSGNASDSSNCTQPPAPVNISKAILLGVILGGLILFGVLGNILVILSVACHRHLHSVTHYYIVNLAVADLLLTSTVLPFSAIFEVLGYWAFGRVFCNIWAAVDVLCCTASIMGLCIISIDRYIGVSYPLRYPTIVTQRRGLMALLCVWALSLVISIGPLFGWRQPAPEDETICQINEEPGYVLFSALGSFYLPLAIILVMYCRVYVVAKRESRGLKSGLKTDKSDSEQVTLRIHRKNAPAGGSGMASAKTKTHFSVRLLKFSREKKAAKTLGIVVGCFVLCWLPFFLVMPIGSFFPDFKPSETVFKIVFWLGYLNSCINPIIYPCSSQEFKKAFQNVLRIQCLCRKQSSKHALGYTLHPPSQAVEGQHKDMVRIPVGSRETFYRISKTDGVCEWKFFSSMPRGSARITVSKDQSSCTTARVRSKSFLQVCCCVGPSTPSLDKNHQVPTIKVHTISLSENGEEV

[4] = target: T3, Alpha-2B adrenergic receptor (Homo sapiens, UniProt P18089); experiment: Affinity to human Alpha-2B adrenergic receptor determined by radioligand binding techniques from chinese hamster ovary (CHO) cells; format: cell-based
T3 sequence (P18089 whole entry): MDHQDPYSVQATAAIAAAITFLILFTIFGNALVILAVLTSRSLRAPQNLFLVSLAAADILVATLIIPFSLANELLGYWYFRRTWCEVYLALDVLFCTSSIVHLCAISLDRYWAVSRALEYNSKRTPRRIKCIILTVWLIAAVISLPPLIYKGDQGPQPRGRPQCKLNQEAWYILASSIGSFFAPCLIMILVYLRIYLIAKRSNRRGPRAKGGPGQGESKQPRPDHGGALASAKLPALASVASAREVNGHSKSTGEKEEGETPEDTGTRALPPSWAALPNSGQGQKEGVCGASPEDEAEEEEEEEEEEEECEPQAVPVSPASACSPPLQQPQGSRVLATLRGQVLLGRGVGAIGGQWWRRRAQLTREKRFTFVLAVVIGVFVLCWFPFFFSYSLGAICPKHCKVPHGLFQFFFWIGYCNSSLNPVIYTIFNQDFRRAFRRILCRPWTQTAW

[5] = target: T4, Alpha-1B adrenergic receptor (Homo sapiens, UniProt P35368); experiment: Affinity to human Alpha-1B adrenergic receptor determined by radioligand binding techniques from rat-1 fibroblasts membranes
T4 sequence (P35368 whole entry): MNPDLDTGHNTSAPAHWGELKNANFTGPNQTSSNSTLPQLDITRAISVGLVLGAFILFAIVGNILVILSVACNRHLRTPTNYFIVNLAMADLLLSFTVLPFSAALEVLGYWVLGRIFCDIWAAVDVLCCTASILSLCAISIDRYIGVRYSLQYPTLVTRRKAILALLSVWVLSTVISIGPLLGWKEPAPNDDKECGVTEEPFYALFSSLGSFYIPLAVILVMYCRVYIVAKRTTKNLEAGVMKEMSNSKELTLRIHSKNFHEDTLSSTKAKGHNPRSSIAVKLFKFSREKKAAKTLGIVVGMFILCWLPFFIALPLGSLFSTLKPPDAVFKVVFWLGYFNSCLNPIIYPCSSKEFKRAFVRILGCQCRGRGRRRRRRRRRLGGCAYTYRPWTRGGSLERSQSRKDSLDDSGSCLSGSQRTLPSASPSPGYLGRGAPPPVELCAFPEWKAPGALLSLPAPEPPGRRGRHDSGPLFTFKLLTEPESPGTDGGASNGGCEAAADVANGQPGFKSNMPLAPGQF

[6] = target: T5, Alpha-2C adrenergic receptor (Homo sapiens) (UniProt P18825); experiment: Efficacy as percentage of the maximal effect observed for nonselective agonist UK-14304 in CHO cells expressing human Alpha-2C adrenergic receptor; format: functional, cell-based
T5 sequence (whole entry): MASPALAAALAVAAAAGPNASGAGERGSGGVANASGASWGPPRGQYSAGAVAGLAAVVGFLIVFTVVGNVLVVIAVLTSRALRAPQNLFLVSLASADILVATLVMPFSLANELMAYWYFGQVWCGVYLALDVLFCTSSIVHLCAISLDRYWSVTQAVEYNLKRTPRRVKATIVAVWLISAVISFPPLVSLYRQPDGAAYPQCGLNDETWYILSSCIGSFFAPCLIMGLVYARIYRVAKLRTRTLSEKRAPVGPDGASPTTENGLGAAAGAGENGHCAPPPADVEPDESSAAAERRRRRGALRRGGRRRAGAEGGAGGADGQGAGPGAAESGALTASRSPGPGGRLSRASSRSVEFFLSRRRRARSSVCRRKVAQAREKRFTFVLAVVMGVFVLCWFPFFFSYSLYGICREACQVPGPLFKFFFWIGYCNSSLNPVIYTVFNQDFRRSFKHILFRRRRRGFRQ

[7] = target: T6, Alpha-2C adrenergic receptor (Homo sapiens, UniProt P18825); experiment: Affinity to human Alpha-2C adrenergic receptor determined by radioligand binding techniques from chinese hamster ovary (CHO) cells; format: cell-based
T6 sequence (P18825 whole entry): T5 sequence (whole entry)

[8] = target: T6, Alpha-2C adrenergic receptor; experiment: Agonist potency at Alpha-2C adrenergic receptor assayed in CHO cells expressing human Alpha-2C adrenergic receptor; format: functional, cell-based

EC50 [8]	SMILES	Ki [1]	EC50 [2]	Ki [3]	Ki [4]	Ki [5]	Max [6]	Ki [7]
–	CS(=O)(=O)c1c(F)cccc1NCC1=NCCN1	3470 nM	> 100000 nM	550 nM	> 6310 nM	2290 nM	93%	257 nM
–	CC(C)S(=O)(=O)c1ccccc1NCC1=NCCN1	2820 nM	> 5010 nM	2690 nM	> 6310 nM	1000 nM	50%	> 5010 nM
> 10000 nM	CS(=O)(=O)c1ccc(C(F)(F)F)cc1NCC1=NCCN1	> 15800 nM	> 100000 nM	> 12600 nM	> 6310 nM	> 10000 nM	25%	> 5010 nM
1120 nM	Cc1ccc(S(C)(=O)=O)c(NCC2=NCCN2)c1	4790 nM	> 2000 nM	776 nM	> 6310 nM	3470 nM	76%	> 5010 nM
447 nM	CS(=O)(=O)c1cccc(F)c1NCC1=NCCN1	912 nM	> 100000 nM	417 nM	> 6310 nM	380 nM	93%	692 nM
–	C[S+]([O-])c1ccccc1NCC1=NCCN1 (centres undefined)	1200 nM	–	1290 nM	> 6310 nM	794 nM	74%	> 5010 nM
–	CCCS(=O)(=O)c1ccccc1NCC1=NCCN1	1380 nM	–	2190 nM	> 6310 nM	832 nM	56%	2630 nM
3160 nM	CS(=O)(=O)c1ccccc1NCC1=NCCN1	3800 nM	–	589 nM	> 6310 nM	1290 nM	68%	> 5010 nM
–	CSc1ccccc1NCC1=NCCN1	11.2 nM	–	43.7 nM	776 nM	66.1 nM	82%	145 nM
100 nM	CSc1cc(F)ccc1NCC1=NCCN1	5.01 nM	9.12 nM	20.9 nM	851 nM	15.1 nM	82%	219 nM
2000 nM	CS(=O)(=O)c1ccc(F)cc1NCC1=NCCN1	2630 nM	> 100000 nM	813 nM	> 6310 nM	1320 nM	91%	> 5010 nM
5.62 nM	CSc1ccc(F)cc1NCC1=NCCN1	6.17 nM	21.9 nM	33.1 nM	331 nM	40.7 nM	97%	115 nM
–	COc1ccc(SC)c(NCC2=NCCN2)c1	107 nM	5.01 nM	174 nM	> 6310 nM	692 nM	74%	603 nM
–	CSc1c(F)cccc1NCC1=NCCN1	302 nM	33.9 nM	148 nM	3980 nM	240 nM	104%	219 nM
–	CC(C)Sc1ccccc1NCC1=NCCN1	224 nM	> 5010 nM	57.5 nM	2340 nM	170 nM	91%	166 nM
–	CS(=O)(=O)c1cc(F)ccc1NCC1=NCCN1	1620 nM	–	661 nM	> 6310 nM	513 nM	32%	> 5010 nM
–	CCS(=O)(=O)c1ccccc1NCC1=NCCN1	2240 nM	> 100000 nM	1200 nM	> 6310 nM	912 nM	64%	2510 nM

SMILES	EC50 [8]	Ki [1]	EC50 [2]	Ki [3]	Ki [4]	Ki [5]	Max [6]	Ki [7]
CS(=O)(=O)c1cc(Cl)ccc1NCC1=NCCN1	> 10000 nM	871 nM	> 100000 nM	457 nM	> 6310 nM	646 nM	54%	3980 nM
CSc1ccc(Cl)cc1NCC1=NCCN1	2.82 nM	4.68 nM	2.69 nM	18.6 nM	676 nM	69.2 nM	92%	170 nM
CSc1ccc(C(F)(F)F)cc1NCC1=NCCN1	7.94 nM	479 nM	43.7 nM	589 nM	1660 nM	2040 nM	45%	603 nM
CSc1ccc(C)cc1NCC1=NCCN1	8.91 nM	17.4 nM	0.912 nM	20.9 nM	977 nM	123 nM	81%	200 nM
CCSc1ccccc1NCC1=NCCN1	28.2 nM	57.5 nM	51.3 nM	43.7 nM	1620 nM	75.9 nM	101%	269 nM
CS(=O)(=O)c1ccc(Cl)cc1NCC1=NCCN1	794 nM	2400 nM	> 100000 nM	537 nM	> 6310 nM	2950 nM	81%	4790 nM
